# HSF-1 act: HSF-1 activators, primary screen, NIH3T3-HGL cells, MG132 stress, luminescence, single point; NIH3T3-HGL HSF-1 luciferase reporter, 8 h; 100% = twice DMSO control signal; activation, % at 9 µM; 300,000 tested, 1.7% active;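 active means mean replicate activation of at least 50% with a set share of replicates each reaching 50%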;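 further: 0% = median of the neutral control wells and 100% = twice that signal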
# HSF1 inhib: HSF1 inhibitors in luciferase reporter cells, primary screen, cell-based, NIH3T3, luminescence | NIH3T3-HGL HSE-luciferase, MG132-induced, luminescence 8 h; active compounds read low | 300,000 tested, 0.77% active | AID 2098, 2009 | activity change, negative = inhibition, % at 7.5 µM (by protocol);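 active means more than half of replicate wells show activity change below -50%, luminescence cut by over half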;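 further: luciferase reports HSF-1 transcriptional activity via heat shock element; 0% = median of DMSO wells and -100% = zero luminescence signal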
# PHOSPHO1 block: PubChem AID 1565. Phosphoethanolamine/phosphocholine phosphatase (Homo sapiens), Q8TCT1. recombinant PHOSPHO1, absorbance phosphatase assay. inhibition, % at 13.3 µM. 290,000 tested, 1.1% active; in the data active means inhibition above about 60%
# Target sequence (Q8TCT1 whole entry, looked up): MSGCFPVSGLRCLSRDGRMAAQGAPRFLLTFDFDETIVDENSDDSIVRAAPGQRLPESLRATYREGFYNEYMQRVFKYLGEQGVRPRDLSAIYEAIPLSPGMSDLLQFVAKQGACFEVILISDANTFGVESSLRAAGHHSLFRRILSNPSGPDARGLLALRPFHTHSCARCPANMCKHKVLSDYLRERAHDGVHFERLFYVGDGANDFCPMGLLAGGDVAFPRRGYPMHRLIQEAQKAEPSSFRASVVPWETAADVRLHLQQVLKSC
# HCV core dimer: inhibitors of HCV core protein dimerization, primary screen, biochemical, TR-FRET, high-throughput; AID 1899, 2009; inhibition, % at 5 µM; TR-FRET GST/Flag-core106 dimerization, 1536-well; 300,000 tested, 0.33% active;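 active means inhibition above the mean of all tested compounds plus 3 SD, set per screening campaign, cut at about 45% in these data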
#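 Material: GST/Flag-tagged HCV core106 proteins. Incubation: 4 h, 22.5 °C incubation. Read-out basis: inhibition (%) from 671 over 617 nm ratio. Measured by: TR-FRET, excitation 340 nm, emission 617 and 671 nm.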
# AI-2 QS modul: Vibrio harveyi AI-2 quorum sensing modulators, primary screen, JMH597 strain, luminescence/OD600 ratio | 300,000 tested, 0.4% active | activity change, % at 7.5 µM | Vibrio harveyi JMH597 AI-2 luminescence/OD600 ratio, 9 h; active compounds read low; strain lacks LuxN and CqsS sensors; 0 = neutral-control median; in the data active means activity change below about -75%, passing the limit was not always enough;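 further: luminescence divided by OD600 gain over 9 h not by final OD600 alone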
# ALR inh: inhibitors of human ALR sulfhydryl oxidase, primary screen, biochemical, H2O2 detection, HRP-luminol luminescence, single point; purified ALR, DTT oxidation; inhibition, % (no concentration beside the values); 290,000 tested, 3.8% active;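 active means mean replicate inhibition above about 79%, with every replicate also reaching it, limit read from the data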
# Target sequence (P55789 whole entry, looked up): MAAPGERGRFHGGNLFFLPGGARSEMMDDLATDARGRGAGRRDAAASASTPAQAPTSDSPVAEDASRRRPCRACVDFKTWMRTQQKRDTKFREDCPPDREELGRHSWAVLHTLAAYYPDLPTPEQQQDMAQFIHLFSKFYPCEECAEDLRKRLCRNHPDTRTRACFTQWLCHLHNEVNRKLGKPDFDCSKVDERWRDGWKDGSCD
# JMH597 growth: Vibrio harveyi growth inhibition, confirmation, counter-screen for AI-2 quorum sensing project, JMH597 strain, OD600 absorbance; shares compounds with AI-2 QS modul; 9 h; lacks LuxN and CqsS sensors; growth inhibition, % at 7.5 µM; 750 tested, 1% active; AID 2726, 2010;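 active means every replicate shows growth inhibition above 50%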
# BB721 const-QS lum: luminescence inhibition in constitutive-on V. harveyi, confirmation, counter-screen for LuxS inhibitor project, strain BB721, luminescence readout; shares compounds with AI-2 QS modul; inhibition, % at 7.5 µM; AID 2727, 2010; 750 tested, 95% active; Vibrio harveyi BB721 luminescence, 9 h;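 active means inhibition above about 80% in every replicate, not just on average, limit read from the data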
# BB721 growth: growth inhibition of V. harveyi BB721, confirmation, cytotoxicity control for AI-2 quorum sensing inhibitors, strain BB721, absorbance OD600; growth inhibition, % at 7.5 µM; Vibrio harveyi BB721 growth, 9 h; shares compounds with AI-2 QS modul; AID 2728, 2010; 750 tested, 3% active;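 active means every replicate shows growth inhibition above 50%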
# JMH597 AI-2 mod: Vibrio harveyi AI-2 signaling luminescence modulation – JMH597 strain, confirmation | shares compounds with AI-2 QS modul | Vibrio harveyi JMH597 AI-2 quorum sensing luminescence, 9 h; luxN and CqsS knockout, AI-2 only | inhibition, % at 7.5 µM | 750 tested, 97% active | AID 2736, 2010;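 active means every replicate shows more than 75% inhibition of signal versus neutral control wells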
# Numbers without * were called inactive; / = not tested or not shown. Hits are enriched below; roughly 6.8% of the tested compounds scored in any of these assays.
SMILES,HSF-1 act,HSF1 inhib,PHOSPHO1 block,HCV core dimer,AI-2 QS modul,ALR inh,others
COc1ccc(C2=NS(=O)(=O)N(C)C(C(=O)N3CCC4(CC3)OCCO4)=C2)cc1OC,3.7,-0.5,26.3,5.7,19.4,4.1,
C[C@H]1CCCC(=O)CCC/C=C/c2cc(O)cc(O)c2C(=O)O1,23.9,5.2,-16.0,1.2,32.8,/,
CCC(c1ccc(C)cc1)N1C(=O)C2C3CCC(O3)C2C1=O (stereo not drawn),/,/,/,/,/,-3.0,
COc1cc(C2NCc3ccccc3-n3cccc32)ccc1O (stereo not drawn),54.2*,15.6,0.1,-5.4,6.8,24.3,
O=[N+]([O-])c1ccc2nc(N3CCNCC3)ccc2c1,2.1,13.0,/,1.3,34.3,-6.6,
Cc1cnc(-n2c(=S)[nH]c3ccccc3c2=O)s1,/,/,/,/,/,96.7*,
O=c1c2ccccc2[nH]c(=S)n1-c1ccc2c(c1)OCO2,1.5,-1.7,18.2,-0.7,9.4,59.4,
Cc1ccccc1N1CCN(C2CCCN(C(=O)Cc3c(C)noc3C)C2)CC1 (stereo not drawn),4.2,-2.9,25.0,-3.1,18.5,4.4,
Cc1ccc(Cn2ccccc2=N)cc1,-51.1,-39.9,19.7,/,17.4,-6.1,
O=C1COc2ccc(C(=O)COC(=O)Cc3ccccc3)cc2N1,14.7,0.6,/,-5.0,-90.0*,-1.9,JMH597 growth=-6.2;BB721 const-QS lum=96.4*;BB721 growth=-37.4;JMH597 AI-2 mod=97.5*
CC(O)C1C=CC=CC(=O)OC2CC3OC4C5OC5(C)CCC4(COC(=O)C4OC4(C)C(O)CO1)C2(C)C31CO1 (stereo not drawn),90.9*,90.9*,/,/,/,/,
CC1=CC2OC3CC4OC(=O)C=CC=CC(=O)OCCC(C)C(O)C(=O)OCC2(CC1O)C4(C)C31CO1 (stereo not drawn),92.4*,92.4*,/,/,/,/,
CC(=O)OC1C(=O)OCC23CCC4(C)OC4C2OC2CC(OC(=O)C=CC=CC(=O)OCCC1C)C3(C)C21CO1 (stereo not drawn),92.2*,92.2*,/,/,/,/,
Cc1cc(/C=C2/C(=O)NC(=O)N(Cc3ccco3)C2=O)c(C)n1-c1ccccc1,-37.6,-29.2,-2.2,35.0,11.8,91.6*,
O=C1NC(=O)N(c2ccccc2)C(=O)/C1=C/c1ccc(Sc2ccccc2)o1,33.7,-1.9,11.1,8.7,9.4,96.8*,
O=C(Cc1ccccc1)OCC(=O)c1ccccc1,15.4,0.6,-1.4,/,-80.1*,-12.1,JMH597 growth=18.6;BB721 const-QS lum=96.0*;BB721 growth=3.3;JMH597 AI-2 mod=97.5*
CCn1c(O)c(C=NCCN2CCOCC2)c(=O)[nH]c1=S,6.6,-2.9,24.6,-4.5,12.4,-2.7,
COC(=O)C1=C(c2ccc(OC)c(OC)c2)C[C@@H]2CC[C@H]1N2C(=O)NCc1ccco1,/,/,/,/,/,-16.0,
C1=NCCc2c1[nH]c1ccccc21,-6.9,-5.8,/,-5.0,12.5,-2.3,
O=C(Cc1ccccc1)Oc1ccccc1N1C(=O)CCC1=O,-69.5,-61.8*,0.1,-3.3,6.4,9.1,
O=C(Cn1ncc2c3ccccc3n(Cc3cccc(Cl)c3)c2c1=O)N1CCC2(CC1)OCCO2,41.0,7.0,15.8,32.7,16.6,-0.9,
COC(=O)C1=C(c2ccc(F)cc2OCc2ccccc2)C[C@@H]2CC[C@H]1N2C(=O)NCCN1CCOCC1,/,/,/,/,/,25.5,
CCc1ccc(NC(=O)CN2CC(c3ccccc3)CC2=O)cc1 (stereo not drawn),4.7,-3.1,21.9,1.7,-81.5*,/,JMH597 growth=20.8;BB721 const-QS lum=87.8*;BB721 growth=9.8;JMH597 AI-2 mod=92.3*
C=CCn1c(O)c(C(CC)=NCc2ccco2)c(=O)[nH]c1=O,66.3*,21.0,7.8,8.1,10.2,0.8,
O=c1[nH]c(=S)n(CCC2=CCCCC2)c(O)c1C=NC1CCN(Cc2ccccc2)CC1,10.0,-0.9,-31.6,-6.9,36.0,9.2,

# Bioassay records: PubChem, several laboratories
